KCNQ1 act: potentiates or activates the human KCNQ1 potassium channel; B-score at 10 µM; CHO-K1 KCNQ1, thallium flux FluxOR fluorescence; hits give high values; P51787; hit rate 0.35% among 310,000; AID 2648;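 active means fluorescence ratio B-score, a plate-corrected score, at least three library SD, with initial intensity B-score within 5 SD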
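Doses: Single concentration per compound, DMSO matched to controls | Test system: KCNQ1-transfected CHO-K1 cells | Timing: 90 min dye loading and 20 min compound exposure, both at room temperature | Measured by: Kinetic FluxOR thallium fluorescence, 10-s 1-Hz baseline, 110-s post-stimulus read | Medium: Assay buffer with matched DMSO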
KCNK3 block: human KCNK3 channel inhibition, primary screen | hit rate 0.84% among 340,000 | CHO-KCNK3 thallium flux, FluxOR fluorescence; hits give low values | O14649 | B-score at 10 µM;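 active means B-score under library mean minus 4 SD, starting fluorescence ratio at most library mean plus 5 SD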;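 further: more negative B-score means stronger inhibition of thallium flux through KCNK3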
Target sequence (O14649 whole entry, looked up): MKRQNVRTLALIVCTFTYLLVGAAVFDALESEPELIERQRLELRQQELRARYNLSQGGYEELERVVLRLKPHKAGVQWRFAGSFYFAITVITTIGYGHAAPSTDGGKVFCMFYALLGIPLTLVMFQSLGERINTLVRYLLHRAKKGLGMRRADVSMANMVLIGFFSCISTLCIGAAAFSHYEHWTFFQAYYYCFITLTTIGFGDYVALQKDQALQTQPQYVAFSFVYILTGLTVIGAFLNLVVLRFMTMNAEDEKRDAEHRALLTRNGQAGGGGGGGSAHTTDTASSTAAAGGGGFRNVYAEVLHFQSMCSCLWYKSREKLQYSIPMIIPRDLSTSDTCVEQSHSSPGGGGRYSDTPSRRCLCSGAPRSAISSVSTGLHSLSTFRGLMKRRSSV
hERG protect: hERG (human) protection from proarrhythmic block | Q12809 | CHO-hERG, FluxOR thallium flux, dofetilide IC70 present | activation (rescue from dofetilide block), less the hit threshold, % at 10 µM | hit rate 0.51% among 310,000 | AID 1511;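 active means activation above the mean of controls blocked by dofetilide plus 5 SD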;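 further: thallium influx through hERG after potassium depolarization seen as dye fluorescence rise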
Kir21 inh: inhibitors of mouse Kir2.1 inward-rectifier potassium channel. HEK293-Kir2.1, FluxOR thallium flux fluorescence; hits give low values. B-score at 10 µM. hit rate 0.85% among 310,000. AID 1672;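 active means fluorescence ratio B-score at or below minus 3 SD of library scores, with starting-brightness B-score within 2 SD, cut at about -4.2 in these data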;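 further: channel flux triggered by added potassium and thallium sulfate stimulus; B-score of peak minus minimum fluorescence over baseline after thallium stimulus; more negative B-score means stronger Kir2.1 block with less thallium influx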
KCNQ1 inh: blocks the human KCNQ1 potassium channel; P51787; CHO-K1 KCNQ1, FluxOR thallium flux fluorescence; hits give high values; B-score at 10 µM; hit rate 1.3% among 310,000; AID 2642;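 active means compounds whose thallium flux B-score, printed positive for inhibition, exceeds three library SD while starting fluorescence stays within three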;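 further: channel opened by potassium depolarization with thallium stimulus after 20 min compound exposure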
KCNK9 inh: inhibitors of human KCNK9 two-pore domain potassium channel; AID 488922; hit rate 1.2% among 310,000; HEK293 KCNK9, FluxOR thallium flux fluorescence; hits give low values; B-score at 10 µM; Q9NPC2;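 active means ratio B-score over 3 SD below the library mean, with starting fluorescence within 5 SD of its mean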;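 further: negative B-score means less thallium flux so channel inhibition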
Starred values were filed as active, the others as inactive; i = inactive; . = not tested or not shown. Only some compounds are listed: those with a hit (about 3.7% of all), similar ones and a draw of the others.

SMILES	KCNQ1 act	KCNK3 block	hERG protect	Kir21 inh	KCNQ1 inh	KCNK9 inh
CCc1nc(N2CCCC(C)C2)c2oc3ccccc3c2n1 (stereo unspecified)	i	i	-12	-0.95	i	-7.4*
COCCN(C(=O)c1cc(S(=O)(=O)N2CCCCC2)ccc1Cl)c1c(N)n(CC(C)C)c(=O)[nH]c1=O	.	i	.	.	.	.
COc1ccc(CNC(=O)Cc2cn(C)c3ccccc23)c(OC)c1	i	i	-8	-4.3*	i	i
CC1CN(C2CCCCC2)C(=S)N(c2ccccc2)C1=O (stereo unspecified)	.	i	.	.	.	.
CCN(CC)CCNC(=O)c1cc(-c2cccnc2)nc2ccc(S(=O)(=O)N3CCC(C)CC3)cc12	i	i	-7	-5.7*	i	i
NC1=NC(=O)C(Cc2ccc(Br)cc2)S1 (stereo unspecified)	i	i	-6	-0.4	i	i
Cc1cccc(N2C(=O)/C(=C\c3ccc(OC(F)F)cc3)c3ccccc3C2=O)c1	i	i	-3	-4.3*	i	i
CC(=O)c1nn(-c2ccc(Cl)cc2)c(=O)[nH]c1=O	i	i	-12	-0.69	i	i
CCCCCC(=O)Nc1ccc(C(=O)COC(=O)c2ccccn2)cc1	i	i	-8	0.35	i	i
O=C(NC(=S)Nc1ccccc1N1CCCC1)c1ccco1	12*	i	3	1.3	i	i
CCOC(=O)N1CCC(n2c(SCC(=O)NCc3ccccc3)nc3ccccc3c2=O)CC1	i	i	-15	-1.3	i	i
COC(=O)c1ccc(N2C(=O)C3CC(C)=C(C)CC3C2=O)cc1 (stereo unspecified)	i	i	-6	-1.9	i	i
COc1ccc(C(F)(F)F)cc1N/C=C/c1nnnn1-c1ccc(C)cc1	i	i	-12	-0.93	i	-6.7*
CCOC(=O)c1cnn(-c2nc(SC)nc3sc4c(c23)CCC4)c1N	i	i	-14	0.26	i	-7.8*
Cc1noc(C)c1CSc1ncnc2sc3c(c12)CCCCC3	11*	i	35*	-0.14	i	i
Cc1nn(CC(=O)Nc2cccc(Cl)c2)c(=O)c2cc(-c3ccccc3)nn12	i	i	-12	-2.7	i	i
COc1ccccc1Nc1nc(NCC2CCCO2)c2ccccc2n1 (stereo unspecified)	i	i	-19	-12*	i	i
Oc1cccc(C=NN=C2c3ccccc3-c3ccccc32)c1	.	-9*	.	.	.	.
O=c1cc2c(nn1Cc1c(Cl)cccc1Cl)-c1ccccc1CC2	9*	i	-5	-0.78	i	i
CCn1c(=O)c(CCC(=O)N2CCN(c3ccccn3)CC2)c(C)c2c(C)nn(-c3cccc(C)c3)c21	i	i	-10	-0.32	i	i
Cc1ccc(/C=C/C2=NN(Cc3ccccc3Cl)C(=O)CC2)cc1	i	i	-6	-1	11*	i
Cc1ccccc1C1c2[nH]c3ccccc3c2C[C@H]2C(=O)N(C3CCN(Cc4ccccc4)CC3)CC(=O)N12 (stereo partly specified)	i	i	-9	-1.6	i	i
C=CCn1c(=O)c(C(=O)Nc2ccc(C)cn2)c(O)c2ccccc21	i	i	-5	0.45	i	i
O=C(c1cccc(C(=O)N(c2ccccn2)C2CCCCC2)c1)N(c1ccccn1)C1CCCCC1	i	i	-6	0.42	i	i
Cc1ccc2c(c1)C1CN(C)CCC1N2C(=O)Nc1ccc(Cl)cc1 (stereo unspecified)	i	i	-8	-0.26	7*	i
CCN1CCN(c2cc(N3CCN(C(=O)c4ccco4)CC3)c3c4c(onc24)-c2ccccc2C3=O)CC1	i	i	-10	-1.9	8*	i
CC(=O)c1c(OC(=O)c2ccc(C)cc2)c2ccccc2n1C	i	i	-2	-0.41	i	-7.2*
COc1ccc(CNCCc2ccc(Cl)cc2)cc1OCc1ccccc1	i	-9.5*	-41	-6.4*	10*	i

Compound activity as filed in PubChem.
